Measurements: ChEMBL document CHEMBL1134346, “Labeling and evaluation of N-[11C]methylated quinoline-2-carboxamides as potential radioligands for visualization of peripheral benzodiazepine receptors” (J Med Chem, 2001)

Columns and labels:
Rattus norvegicus [1] = organism: Rattus norvegicus; assay: Tissue (spleen) distribution in Albino male CD rats after 5 minutes expressed as percent of injected dose per gram of organ.; assay type: ADME, organism-based; conditions: in vivo
In short: (§1)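 Male albino CD rats (225-250 g) received the 11C-labelled radioligand in saline by tail-vein injection. Three rats per time point were decapitated under light ether anaesthesia at 5, 15, 30, 60 or 90 min. Blood was collected heparinized and plasma separated by centrifugation. The pituitary was dissected from the brain. Lung, liver (three-lobe pieces) and right deltoid muscle were sampled, washed in cold saline, gamma-counted and weighed. Results are %I.D./g.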

Rattus norvegicus [2] = organism: Rattus norvegicus; assay: Tissue (spleen) distribution in Albino male CD rats after 90 minutes expressed as percent of injected dose per gram of organ.; assay type: ADME, organism-based; conditions: in vivo, 1.5 h
Rattus norvegicus [3] = organism: Rattus norvegicus; assay: Tissue (testicle) distribution in Albino male CD rats after 15 minutes expressed as percent of injected dose per gram of organ.; assay type: ADME, organism-based; conditions: in vivo, 0.25 h; in short: as §1
Rattus norvegicus [4] = organism: Rattus norvegicus; assay: Tissue (testicle) distribution in Albino male CD rats after 5 minutes expressed as percent of injected dose per gram of organ.; assay type: ADME, organism-based; conditions: in vivo; in short: as §1
Rattus norvegicus [5] = organism: Rattus norvegicus; assay: Tissue (kidney) distribution in Albino male CD rats after 60 minutes expressed as percent of injected dose per gram of organ.; assay type: ADME, organism-based; conditions: in vivo, 1 h
In short: (§2)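 Radioligand given in saline into tail vein of male albino CD rats (225-250 g); 100-200 µCi per animal, 1-2 Ci/µmol at injection depending on radioligand. Three rats per time point were decapitated under light ether anaesthesia. Blood, plasma, brain regions and washed organs were weighed and gamma-counted. Uptake is %I.D./g tissue, mean ± SD.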

Rattus norvegicus [6] = organism: Rattus norvegicus; assay: Tissue (kidney) distribution in Albino male CD rats after 90 minutes expressed as percent of injected dose per gram of organ.; assay type: ADME, organism-based; conditions: in vivo, 1.5 h; in short: as §2
Rattus norvegicus [7] = organism: Rattus norvegicus; assay: Tissue (liver) concentration of radioactivity at 30 min post-injection into Albino male CD rats with vehicle.; assay type: ADME, organism-based; conditions: in vivo, 0.5 h
In short: (§3)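 Separate groups of five rats received tail-vein PK 11195 (1.4-1.6 mg; 5 mg/kg) in 30 µL DMSO:EtOH 1:1, or vehicle alone, immediately before iv radioligand (90-170 µCi in saline, 0.9-1 Ci/µmol). Rats were decapitated at 30 min and tissues gamma-counted; values are %I.D./g.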

Rattus norvegicus [8] = organism: Rattus norvegicus; assay: Tissue (liver) distribution in Albino male CD rats after 15 minutes expressed as percent of injected dose per gram of organ.; assay type: ADME, organism-based; conditions: in vivo, 0.25 h; in short: as §2
Rattus norvegicus [9] = organism: Rattus norvegicus; assay: Tissue (liver) distribution in Albino male CD rats after 30 minutes expressed as percent of injected dose per gram of organ.; assay type: ADME, organism-based; conditions: in vivo, 0.5 h; in short: as §1
Rattus norvegicus [10] = organism: Rattus norvegicus; assay: Tissue (liver) distribution in Albino male CD rats after 90 minutes expressed as percent of injected dose per gram of organ.; assay type: ADME, organism-based; conditions: in vivo, 1.5 h; in short: as §1
Rattus norvegicus [11] = organism: Rattus norvegicus; assay: Tissue (lung) concentration of radioactivity at 30 min post-injection into Albino male CD rats with vehicle.; assay type: ADME, organism-based; conditions: in vivo, 0.5 h
In short: (§4)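 Blocking study in male albino CD rats, five per group. Immediately before the 11C radioligand (in saline, i.v. tail vein), rats received 30 µL tail-vein PK 11195 (5 mg/kg; 1.4-1.6 mg) in DMSO:EtOH 1:1, or vehicle. Rats were decapitated at 30 min. Tissues were dissected, washed, gamma-counted and weighed as in the biodistribution study. Results are %I.D./g.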

Rattus norvegicus [12] = organism: Rattus norvegicus; assay: Tissue (lung) distribution in Albino male CD rats after 5 minutes expressed as percent of injected dose per gram of organ.; assay type: ADME, organism-based; conditions: in vivo; in short: as §1
Rattus norvegicus [13] = organism: Rattus norvegicus; assay: Tissue (lung) distribution in Albino male CD rats after 60 minutes expressed as percent of injected dose per gram of organ.; assay type: ADME, organism-based; conditions: in vivo, 1 h; in short: as §1
Rattus norvegicus [14] = organism: Rattus norvegicus; assay: Tissue (lung) distribution in Albino male CD rats after 90 minutes expressed as percent of injected dose per gram of organ.; assay type: ADME, organism-based; conditions: in vivo, 1.5 h; in short: as §1
Rattus norvegicus [15] = organism: Rattus norvegicus; assay: Tissue (blood) distribution in Albino male CD rats after 30 minutes expressed as percent of injected dose per gram of organ.; assay type: ADME, organism-based; conditions: in vivo, 0.5 h; in short: as §2
Rattus norvegicus [16] = organism: Rattus norvegicus; assay: Tissue (blood) distribution in Albino male CD rats after 5 minutes expressed as percent of injected dose per gram of organ.; assay type: ADME, organism-based; conditions: in vivo; in short: as §2
Rattus norvegicus [17] = organism: Rattus norvegicus; assay: Tissue (adrenal gland) concentration of radioactivity at 30 min post-injection into Albino male CD rats with vehicle.; assay type: ADME, organism-based; conditions: in vivo, 0.5 h; in short: as §3
Rattus norvegicus [18] = organism: Rattus norvegicus; assay: Tissue (adrenal gland) distribution in Albino male CD rats after 15 minutes expressed as percent of injected dose per gram of organ.; assay type: ADME, organism-based; conditions: in vivo, 0.25 h; in short: as §2
Rattus norvegicus [19] = organism: Rattus norvegicus; assay: Tissue (adrenal gland) distribution in Albino male CD rats after 60 minutes expressed as percent of injected dose per gram of organ.; assay type: ADME, organism-based; conditions: in vivo, 1 h; in short: as §2
Rattus norvegicus [20] = organism: Rattus norvegicus; assay: Tissue (adrenal gland) distribution in Albino male CD rats after 90 minutes expressed as percent of injected dose per gram of organ.; assay type: ADME, organism-based; conditions: in vivo, 1.5 h; in short: as §2
Rattus norvegicus [21] = organism: Rattus norvegicus; assay: Tissue (spleen) distribution in Albino male CD rats after 15 minutes expressed as percent of injected dose per gram of organ.; assay type: ADME, organism-based; conditions: in vivo, 0.25 h
Rattus norvegicus [22] = organism: Rattus norvegicus; assay: Tissue (muscle) concentration of radioactivity at 30 min post-injection into Albino male CD rats with vehicle.; assay type: ADME, organism-based; conditions: in vivo, 0.5 h; in short: as §4
Rattus norvegicus [23] = organism: Rattus norvegicus; assay: Tissue (cortex) concentration of radioactivity at 30 min post-injection into Albino male CD rats with vehicle.; assay type: ADME, organism-based; conditions: in vivo, 0.5 h; in short: as §3
Rattus norvegicus [24] = organism: Rattus norvegicus; assay: Tissue (cortex) distribution in Albino male CD rats after 5 minutes expressed as percent of injected dose per gram of organ.; assay type: ADME, organism-based; conditions: in vivo; in short: as §2
Rattus norvegicus [25] = organism: Rattus norvegicus; assay: Tissue (cortex) distribution in Albino male CD rats after 60 minutes expressed as percent of injected dose per gram of organ.; assay type: ADME, organism-based; conditions: in vivo, 1 h; in short: as §2
Rattus norvegicus [26] = organism: Rattus norvegicus; assay: Tissue (muscle) distribution in Albino male CD rats after 90 minutes expressed as percent of injected dose per gram of organ.; assay type: ADME, organism-based; conditions: in vivo, 1.5 h; in short: as §1
Rattus norvegicus [27] = organism: Rattus norvegicus; assay: Tissue (pituitary) distribution in Albino male CD rats after 15 minutes expressed as percent of injected dose per gram of organ.; assay type: ADME, organism-based, Pituitary gland; conditions: in vivo, 0.25 h; in short: as §1
Rattus norvegicus [28] = organism: Rattus norvegicus; assay: Tissue (pituitary) distribution in Albino male CD rats after 60 minutes expressed as percent of injected dose per gram of organ.; assay type: ADME, organism-based, Pituitary gland; conditions: in vivo, 1 h; in short: as §1
Rattus norvegicus [29] = organism: Rattus norvegicus; assay: Tissue (pituitary) distribution in Albino male CD rats after 90 minutes expressed as percent of injected dose per gram of organ.; assay type: ADME, organism-based, Pituitary gland; conditions: in vivo, 1.5 h; in short: as §1
Rattus norvegicus [30] = organism: Rattus norvegicus; assay: Tissue (plasma) distribution in Albino male CD rats after 15 minutes expressed as percent of injected dose per gram of organ.; assay type: ADME, organism-based; conditions: in vivo, 0.25 h; in short: as §1
Rattus norvegicus [31] = organism: Rattus norvegicus; assay: Tissue (plasma) distribution in Albino male CD rats after 60 minutes expressed as percent of injected dose per gram of organ.; assay type: ADME, organism-based; conditions: in vivo, 1 h; in short: as §1
Rattus norvegicus [32] = organism: Rattus norvegicus; assay: Tissue (plasma) distribution in Albino male CD rats after 90 minutes expressed as percent of injected dose per gram of organ.; assay type: ADME, organism-based; conditions: in vivo, 1.5 h; in short: as §1
Rattus norvegicus [33] = organism: Rattus norvegicus; assay: Tissue (heart) distribution in Albino male CD rats after 5 minutes expressed as percent of injected dose per gram of organ.; assay type: ADME, organism-based; conditions: in vivo; in short: as §2
Rattus norvegicus [34] = organism: Rattus norvegicus; assay: Tissue (intestine) distribution in Albino male CD rats after 30 minutes expressed as percent of injected dose per gram of organ.; assay type: ADME, organism-based; conditions: in vivo, 0.5 h; in short: as §2
Rattus norvegicus [35] = organism: Rattus norvegicus; assay: Tissue (intestine) distribution in Albino male CD rats after 90 minutes expressed as percent of injected dose per gram of organ.; assay type: ADME, organism-based; conditions: in vivo, 1.5 h; in short: as §2
Rattus norvegicus [36] = organism: Rattus norvegicus; assay: Tissue (kidney) distribution in Albino male CD rats after 15 minutes expressed as percent of injected dose per gram of organ.; assay type: ADME, organism-based; conditions: in vivo, 0.25 h; in short: as §2
Rattus norvegicus [37] = organism: Rattus norvegicus; assay: Tissue (cerebellum) distribution in Albino male CD rats after 15 minutes expressed as percent of injected dose per gram of organ.; assay type: ADME, organism-based; conditions: in vivo, 0.25 h; in short: as §2
Rattus norvegicus [38] = organism: Rattus norvegicus; assay: Tissue (cerebellum) distribution in Albino male CD rats after 30 minutes expressed as percent of injected dose per gram of organ.; assay type: ADME, organism-based; conditions: in vivo, 0.5 h; in short: as §2
Rattus norvegicus [39] = organism: Rattus norvegicus; assay: Tissue (cerebellum) distribution in Albino male CD rats after 90 minutes expressed as percent of injected dose per gram of organ.; assay type: ADME, organism-based; conditions: in vivo, 1.5 h; in short: as §2
[40] = biological target: Translocator protein (Rattus norvegicus) (UniProt P16257); assay: Tissue (cortex) concentration of radioactivity at 30 min post-injection into Albino male CD rats after pretreatment with cold PK 11195.; assay type: functional; in short: as §3
Chain of Translocator protein (Rattus norvegicus) (P16257 whole entry, looked up): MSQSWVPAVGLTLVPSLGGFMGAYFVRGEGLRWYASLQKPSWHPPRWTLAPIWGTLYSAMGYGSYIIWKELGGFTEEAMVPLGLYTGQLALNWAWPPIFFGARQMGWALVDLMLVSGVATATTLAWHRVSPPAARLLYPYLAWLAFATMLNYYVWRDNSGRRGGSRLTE

- I.D./g (Rattus norvegicus [1]): 0.28%
- I.D./g (Rattus norvegicus [2]): 1.56%
- I.D./g (Rattus norvegicus [3]): 0.12%
- I.D./g (Rattus norvegicus [4]): 0.06%
- I.D./g (Rattus norvegicus [5]): 1.14%
- I.D./g (Rattus norvegicus [6]): 1.34%
- I.D./g (Rattus norvegicus [7]): 0.08%
- I.D./g (Rattus norvegicus [8]): 0.59%
- I.D./g (Rattus norvegicus [9]): 0.43%
- I.D./g (Rattus norvegicus [10]): 0.4%
- I.D./g (Rattus norvegicus [11]): 0.35%
- I.D./g (Rattus norvegicus [12]): 4%
- I.D./g (Rattus norvegicus [13]): 1.48%
- I.D./g (Rattus norvegicus [14]): 1.21%
- I.D./g (Rattus norvegicus [15]): 0.06%
- I.D./g (Rattus norvegicus [16]): 0.2%
- I.D./g (Rattus norvegicus [17]): 0.62%
- I.D./g (Rattus norvegicus [18]): 2.29%
- I.D./g (Rattus norvegicus [19]): 4%
- I.D./g (Rattus norvegicus [20]): 3.74%
- I.D./g (Rattus norvegicus [21]): 1.27%
- I.D./g (Rattus norvegicus [22]): 0.03%
- I.D./g (Rattus norvegicus [23]): 0.02%
- I.D./g (Rattus norvegicus [24]): 0.25%
- I.D./g (Rattus norvegicus [25]): 0.06%
- I.D./g (Rattus norvegicus [26]): 0.21%
- I.D./g (Rattus norvegicus [27]): 0.49%
- I.D./g (Rattus norvegicus [28]): 0.36%
- I.D./g (Rattus norvegicus [29]): 0.15%
- I.D./g (Rattus norvegicus [30]): 0.09%
- I.D./g (Rattus norvegicus [31]): 0.05%
- I.D./g (Rattus norvegicus [32]): 0.05%
- I.D./g (Rattus norvegicus [33]): 1.79%
- I.D./g (Rattus norvegicus [34]): 0.55%
- I.D./g (Rattus norvegicus [35]): 0.68%
- I.D./g (Rattus norvegicus [36]): 1.17%
- I.D./g (Rattus norvegicus [37]): 0.2%
- I.D./g (Rattus norvegicus [38]): 0.12%
- I.D./g (Rattus norvegicus [39]): 0.09%
- I.D./g [40]: 0.02%
SMILES: Cc1c(C(=O)N(C)Cc2ccccc2)nc2ccccc2c1-c1ccccc1
